Measured values reported in ChEMBL document CHEMBL3352197, “Design, synthesis, in silico and in vitro studies of novel 4-methylthiazole-5-carboxylic acid derivatives as potent anti-cancer agents” (Bioorg Med Chem Lett, 2014).

Columns and labels:
[1] = tested on: MDA-MB-231; test: Cytotoxicity against human MDA-MB-231 cells assessed as optical density after 24 hrs by MTT assay (Rvb =2.43 +/- 0.05 nm); assay type: functional
Summary of the method: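 Exponentially growing MDA-MB-231 cells were resuspended in medium with 10% FBS, washed with PBS, and treated in fresh medium for 24 h. MTT (5 mg/mL stock in PBS) was then added for 4 h at 37 °C. Formazan was dissolved in DMSO and optical density read at 570 nm.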

[2] = Lipophilicity, log P of the compound; assay type: physicochemical; details: octanol/water
[3] = tested on: MDA-MB-231; test: Cytotoxicity against human MDA-MB-231 cells assessed as cell viability at 100 ug/ml after 24 to 48 hrs by trypan blue exclusion assay (reference value: 86.21 +/- 1.80%); assay type: functional; details: read-out: Activity
Summary of the method: (§1)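 MDA-MB-231 cells (DMEM, 10% FBS, 2 mM glutamine, 37 °C, 5% CO2) seeded at 2 x 10^5/well and grown 24 h. Compound in fresh medium with 0.1% DMSO (solvent control) for 24–48 h at 37 °C. Floating plus trypsinized adherent cells mixed 1:1 with 0.4% trypan blue and counted by haemocytometer. % viable = (total − dead)/total × 100. Mean SE, n = 3.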

[4] = tested on: MDA-MB-231; test: Cytotoxicity against human MDA-MB-231 cells assessed as cell viability at 10 ug/ml after 24 to 48 hrs by trypan blue exclusion assay (reference value: 87.54 +/- 2.11%); assay type: functional; details: read-out: Activity; summary of the method: as §1

Compound | logP [2] | OD [1] | viability at 100 µg/mL [3] [%] | viability at 10 µg/mL [4] [%]
Cc1nc(-c2ccc(OCC(C)C)c(C#N)c2)sc1C(=O)NCc1ccccc1F | 2.9 | 1.27 | 43.2 | 58.3
Cc1nc(-c2ccc(OCC(C)C)c(C#N)c2)sc1C(=O)NCc1cccc(F)c1 | 2.86 | 1.44 | 54.3 | 64.3
Cc1nc(-c2ccc(OCC(C)C)c(C#N)c2)sc1C(=O)NCc1ccc(F)cc1 | 2.86 | 0.33 | 13.1 | 21.8
Cc1nc(-c2ccc(OCC(C)C)c(C#N)c2)sc1C(=O)Nc1ccccc1 | 4.57 | 1.31 | 50.7 | 62.7
Cc1nc(-c2ccc(OCC(C)C)c(C#N)c2)sc1C(=O)N1CCC(c2noc3cc(F)ccc23)CC1 | 2.7 | 1.65 | 56.3 | 64.6
Cc1nc(-c2ccc(OCC(C)C)c(C#N)c2)sc1C(=O)n1ccc(N)nc1=O | 1.59 | 0.79 | 29.2 | 40.9
Cc1nc(-c2ccc(OCC(C)C)c(C#N)c2)sc1C(=O)n1cc(F)c(N)nc1=O | 0.94 | 2.11 | 66.4 | 74.6
Cc1nc(-c2ccc(OCC(C)C)c(C#N)c2)sc1C(=O)OCC(C)C | 0 | 1.16 | 36.2 | 44.2
Cc1ccc(-c2cc(C(F)(F)F)nn2-c2ccc(S(N)(=O)=O)cc2)cc1 [CELECOXIB] |  | 0.27 | 11.4 | 17.3

Now from value to compound, other results behind:

logP [2] | Compound | OD [1] | viability at 100 µg/mL [3] [%] | viability at 10 µg/mL [4] [%]
2.2 | Cc1nc(-c2ccc(OCC(C)C)c(C#N)c2)sc1C(=O)NCc1ccccc1 | 1.89 | 63.5 | 73.6
1.63 | COC(=O)c1sc(-c2ccc(OCC(C)C)c(C#N)c2)nc1C | 2.27 | 67.6 | 76.7
3.08 | Cc1nc(-c2ccc(OCC(C)C)cc2)sc1C(=O)O | 1.73 | 59.3 | 71.2
1.35 | Cc1nc(-c2ccc(OCC(C)C)c(C#N)c2)sc1C(=O)O [FEBUXOSTAT] | 0.56 | 27.7 | 38.3
